Assay outcomes from PubChem BioAssay.
The list is not random: actives were taken first. Their share in the collection is about 5.2%.
NS3 helicase inh – inhibitors of HCV NS3 helicase, primary screen, biochemical, Cy5 molecular beacon fluorescence | inhibition, % at 10.9 µM | Hepatitis C virus NS3 helicase | NS3 helicase DNA unwinding | 290,000 tested, 0.56% active;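 active means inhibition above the mean of all tested compounds plus 3 SD, set per campaign, cut at about 35% in these data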;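 further: 0% = DMSO wells and 100% = thioflavine S control wells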
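Material: hepatitis C virus NS3 helicase domain fragment enzyme; measured by: Cy5 fluorescence, 0 and 60 min reads; control set: DMSO and thioflavine S; incubation: 60 min unwinding reaction at 25 °C after ATP addition; read-out basis: % inhibition from 60/0 min fluorescence ratio, DMSO 0%, thioflavine S 100%; repeats: singlicate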
ZTA counter – ZTA (EBV) inhibition in EBNA-1 counter-screen; P03206; ZTA-DNA binding, fluorescence polarization; inhibition, % at 11 µM; 320,000 tested, 0.15% active; in the data active means inhibition above about 33%
Target sequence (P03206 whole entry, looked up): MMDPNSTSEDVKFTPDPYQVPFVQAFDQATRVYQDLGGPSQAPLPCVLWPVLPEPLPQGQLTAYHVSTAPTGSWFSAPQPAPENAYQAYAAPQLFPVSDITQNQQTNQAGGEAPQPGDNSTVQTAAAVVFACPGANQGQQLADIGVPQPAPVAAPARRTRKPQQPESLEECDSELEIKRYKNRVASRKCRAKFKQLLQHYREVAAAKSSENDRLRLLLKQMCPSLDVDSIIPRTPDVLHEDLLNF
PfM18AAP inh-1 – PfM18AAP inhibitors, malaria aminopeptidase, primary screen, biochemical, QFRET, recombinant enzyme; inhibition, % at 7.35 µM; 290,000 tested, 1.2% active; AID 1822, 2009; H-Glu-NHMec fluorogenic cleavage; M18 aspartyl aminopeptidase (Plasmodium falciparum 3D7);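 active means inhibition above the campaign mean inhibition over all tested compounds plus 3 SD, cut at about 28% in these data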;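 further: 0% = plate median of test compound wells and 100% = 2 mM ZnCl2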
HCV core dimer – inhibitors of HCV core protein dimerization, primary screen, biochemical, TR-FRET, high-throughput; TR-FRET GST/Flag-core106 dimerization, 1536-well; inhibition, % at 5 µM; 300,000 tested, 0.33% active; AID 1899, 2009;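 active means inhibition above the mean of all tested compounds plus 3 SD, set per screening campaign, cut at about 45% in these data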
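Material: Tagged HCV core106 pair (GST and Flag) | Amount: GST-core106 13.5 nM, Flag-core106 17 nM | Medium: KF-containing HEPES buffer, pH 7.45, DTT, CHAPS, BSA | Reagent: Eu donor and XL665 acceptor anti-tag antibodies | Schedule: 4 h at 22.5 °C | Technique: Time-resolved FRET, ex 340 nm, em 617 and 671 nm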
ALR H2O2 inh – inhibitors of human ALR sulfhydryl oxidase, primary screen, biochemical, H2O2 detection, HRP-luminol luminescence, single point; FAD-linked sulfhydryl oxidase ALR (Homo sapiens), P55789; AID 485317, 2010; purified ALR, DTT oxidation; 290,000 tested, 3.8% active; inhibition, % (concentration not given with the values);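 active means mean replicate inhibition above about 79%, with every replicate also reaching it, limit read from the data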
EBNA-1 inhibitor – EBNA-1 DNA-binding inhibitors, primary screen, biochemical, fluorescence polarization | inhibition, % at 14.8 µM | AID 1950, 2009 | 300,000 tested, 0.34% active; in the data active means inhibition above about 28%
PfM18AAP inh-2 – PfM18AAP inhibitors, malaria aminopeptidase, confirmation, biochemical, QFRET, recombinant enzyme, triplicate; inhibition, % at 7.35 µM; shares compounds with PfM18AAP inh-1; AID 2170, 2009; H-Glu-NHMec fluorogenic cleavage; 2,400 tested, 28% active;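 active means mean inhibition over replicate wells above the hit cutoff set for the earlier primary screen, cut at about 29% in these data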;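 further: 0% = median of test compound wells and 100% = 2 mM ZnCl2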
CTSL1 counter – cathepsin L1 inhibitors, retest, confirmation, counter-screen for PFM18AAP inhibitor project, biochemical, QFRET, triplicate; shares compounds with PfM18AAP inh-1; purified cathepsin L1, Z-Leu-Arg-MCA fluorescence; inhibition, % at 5.96 µM; 2,400 tested, under 10 active;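 active means average inhibition across replicates above the hit cutoff set in the earlier primary screen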;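 further: 0% = median of test compound wells and 100% = Z-Phe-Ala-diazomethylketone 1 µM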
Target sequence (P07711 whole entry, looked up): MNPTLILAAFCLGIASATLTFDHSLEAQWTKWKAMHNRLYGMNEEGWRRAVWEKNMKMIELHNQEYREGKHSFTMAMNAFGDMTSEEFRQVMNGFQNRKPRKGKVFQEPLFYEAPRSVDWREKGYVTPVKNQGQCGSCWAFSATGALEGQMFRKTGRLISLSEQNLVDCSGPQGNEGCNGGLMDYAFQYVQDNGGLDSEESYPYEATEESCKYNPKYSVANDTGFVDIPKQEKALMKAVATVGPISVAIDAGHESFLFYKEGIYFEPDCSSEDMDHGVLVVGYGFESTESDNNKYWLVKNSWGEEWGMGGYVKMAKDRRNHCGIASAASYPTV
Numbers without * were called inactive; u = inconclusive; x = no result given.

SMILES	NS3 helicase inh	ZTA counter	PfM18AAP inh-1	HCV core dimer	ALR H2O2 inh	EBNA-1 inhibitor	PfM18AAP inh-2	CTSL1 counter
COc1ccc(C(=O)C2CCCN(C(=O)c3noc4c3CCCC4)C2)c(C)c1 (centres undefined)	13	-6	0	-2	10	-2	x	x
Cc1ccc(S(=O)(=O)NNC(=O)c2sc(=S)n(C)c2C)cc1	-4	1	27	-5	2	-8	x	x
Cc1ccc(S(=O)(=O)Nc2cc(Cl)c(O)c3ncccc23)cc1	7	7	39*	-31	-4	-6	18	-2
COc1ccc(CCNC(=O)CN2C(=O)COc3ccc(S(=O)(=O)N4CCOCC4)cc32)cc1OC	0	5	1	11	-2	-4	x	x
Cc1[nH]c(=S)c(C#N)c(-c2ccco2)c1C(=O)N(C)C	4	8	51*	-1	-22	0	29*	1
COc1ccccc1CNC(=O)C(C)n1nc(C)n2c(cc3occc32)c1=O (centres undefined)	5	-5	6	3	1	-2	x	x
CCN(CC)c1ccc(/C=N/NC(=O)Nc2ccccc2)cc1	-5	11	-3	-6	34	-2	x	x
CCOC(=O)Nc1sc2c(c1C(=O)OCC)CCC2	-3	9	-8	-3	10	-1	x	x
Cc1cc(N2CCOCC2)nc(N)n1	5	-2	2	-3	x	7	x	x
Fc1ccccc1/C=N/n1cc(-c2ccccc2)[nH]c1=S	8	15	46*	0	u	4	41*	0
CC(=O)c1sc2nsc(SCCN3CCCCC3)c2c1N	-1	3	33*	-5	8	-3	-41	-5
Oc1ccc(C2=Nn3c(nnc3-c3ccco3)SC2)cc1O	-1	2	75*	-7	58	0	60*	-1
O=C(CNS(=O)(=O)c1c(Cl)cccc1Cl)OCC(=O)N1CCN(c2ccccc2)CC1	1	3	2	0	20	-3	x	x
COc1ccc(-c2oc(NC(=O)CSc3ncn[nH]3)c(C#N)c2-c2ccc(OC)cc2)cc1	-21	-2	73*	6	22	1	25	-3
O=C(Nn1cnnc1)c1cc(Cl)cc(Cl)c1	-21	2	47*	-5	14	-13	32*	-7
Cc1cccc(NC(=O)C2CCN(C(=O)NCc3ccccc3)CC2)c1C	-2	-7	1	-6	2	8	x	x
CCOc1ccc(N2CC(C(=O)Nc3ccccc3N3CCOCC3)CC2=O)cc1 (centres undefined)	-1	-8	-6	2	-7	3	x	x
CCC(/C=C1\Sc2ccc(OC)cc2N1CCO)=C\c1sc2ccc(OC)cc2[n+]1CCO	5	84*	34*	-265	9	45*	-4	4
CC(=O)NNc1nc(-c2ccccc2)c2cc(Br)ccc2n1	-6	0	10	-3	0	1	x	x
O=C(NCc1ccco1)c1cnc2ccccn2c1=O	6	7	8	0	-9	-4	x	x
O=c1c2ccccc2c(C=NC2CCN(Cc3ccccc3)CC2)c(O)n1Cc1ccc2c(c1)OCO2	-51	8	1	2	-5	4	x	x
CCOC(=O)c1c(NS(=O)(=O)c2cccc(OC)c2)sc2c1CCC2	23	-1	33*	3	30	11	-84	0
CC[C@H](C)[C@H](NC(=O)c1ccc(Cl)cc1)C(=O)OCC(=O)c1c(N)n(C)c(=O)n(C)c1=O	x	x	x	x	-3	x	x	x
COc1ccccc1C1NC(c2ccccc2OC)C(C)C(=O)C1C (centres undefined)	-2	-3	5	-2	x	7	x	x
NNc1nc2ccc(F)cc2s1	13	16	37*	1	99*	3	29*	0
SMILES	NS3 helicase inh	ZTA counter	PfM18AAP inh-1	HCV core dimer	ALR H2O2 inh	EBNA-1 inhibitor	PfM18AAP inh-2	CTSL1 counter
CCN(CC)C(=O)CSc1ncnc2c1nnn2-c1ccc(F)cc1	13	-5	4	-3	-1	7	x	x
Cc1ccc(NS(=O)(=O)c2cc(NC(=O)c3ccc4c(c3)NC(=O)CS4)ccc2C)c(C)c1	14	17	48*	30	-4	9	-5	1
C/C(=N\Nc1ccc(Cl)c(C(=O)O)c1)c1cccc([N+](=O)[O-])c1	27	1	36*	-1	98*	6	-1	5
CN1C(=O)c2c(sc3c2CCCC3)NC1c1ccccc1O (centres undefined)	20	4	34*	55*	-1	4	-24	-1
O=C(O)c1cccc(NC(=S)N/N=C/c2cccc(O)c2)c1	1	-25	50*	-1	32	-6	11	5
CN1C(=O)N(c2cccc3ccccc23)C(n2cncn2)C1(C)C (centres undefined)	1	10	81*	-1	-4	7	77*	-1
CCOC(=O)NC1c2ccccc2Oc2ccccc21	-3	-5	-12	-1	-15	-2	x	x
O=c1c2ccccc2sn1-c1cc(S(=O)(=O)N2CCOCC2)ccc1N1CCCC1	-4	-14	41*	2	27	4	27	-1
O=C(NCC(c1ccco1)N1CCCC1)c1cccc(S(=O)(=O)N2CCOCC2)c1 (centres undefined)	x	-4	x	x	0	x	x	x
Oc1ccc(-c2nc(-c3ccc(O)c(O)c3)cs2)cc1	14	11	59*	-1	99*	5	71*	-13
COC(=O)/C=C1\SC(N2CCOCC2)=C(c2ccc(OC)cc2)C1=O	-4	-5	47*	0	14	12	32*	-1
CCOc1ccc(S(=O)(=O)Nc2ncn[nH]2)cc1	-3	16	46*	-5	x	-1	33*	-5
O=C(Cn1cnc([N+](=O)[O-])n1)c1ccc(O)c(O)c1	1	-13	38*	-2	94*	1	14	0
O=C(CN1CCOCC1)N/N=C/c1ccccc1	6	-3	7	4	3	-7	x	x
Cc1cccc2sc(NNC(=O)C3=COCCO3)nc12	4	-4	43*	1	26	-5	18	2
N#C/C(=C\c1ccc(N2CCCCC2)o1)C(=O)Nc1cccc(Br)c1	9	-2	0	-8	-6	-3	x	x
COC(=O)Nc1ccc2c(c1)ncn2C1CCCCC1	3	10	1	2	-5	14	x	x
CC1CCOC2(O1)C(=O)Nc1ccccc12 (centres undefined)	7	-7	-2	5	-4	3	x	x
